Screening data (PubChem)
TCR-CD3 inh = inhibitors of human TCR-CD3 interaction, primary screen, biochemical, fluorescence, TAMRA-labeled TCR probe; T-cell receptor (TCR); inhibition, % at 9.4 µM; 360,000 tested, 0.37% active; AID 651800, 2012; in the data active = inhibition above about 19%;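 note: recombinant mutant TCR 2C K166C tagged with TAMRA read by polarization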
HTRA1 inhibitor = HTRA1 serine protease inhibitors, primary screen, biochemical, fluorescence polarization, HTS. 340,000 tested, 0.5% active. inhibition, % at 5.96 µM. recombinant HTRA1, FP-rhodamine activity-based probe. Q92743; in the data active = inhibition above about 36%
DAGLB inhibitor = DAGLB lipase inhibitors, primary screen, biochemical, fluorescence, HTS | HEK293T DAGLB membrane lysate, EnzChek fluorogenic substrate | inhibition, % at 5.17 µM | Diacylglycerol lipase-beta (Homo sapiens), Q8NCG7 | 340,000 tested, 0.059% active | AID 504411, 2011; in the data active = inhibition above about 34%
Target sequence (Q8NCG7 whole entry, looked up): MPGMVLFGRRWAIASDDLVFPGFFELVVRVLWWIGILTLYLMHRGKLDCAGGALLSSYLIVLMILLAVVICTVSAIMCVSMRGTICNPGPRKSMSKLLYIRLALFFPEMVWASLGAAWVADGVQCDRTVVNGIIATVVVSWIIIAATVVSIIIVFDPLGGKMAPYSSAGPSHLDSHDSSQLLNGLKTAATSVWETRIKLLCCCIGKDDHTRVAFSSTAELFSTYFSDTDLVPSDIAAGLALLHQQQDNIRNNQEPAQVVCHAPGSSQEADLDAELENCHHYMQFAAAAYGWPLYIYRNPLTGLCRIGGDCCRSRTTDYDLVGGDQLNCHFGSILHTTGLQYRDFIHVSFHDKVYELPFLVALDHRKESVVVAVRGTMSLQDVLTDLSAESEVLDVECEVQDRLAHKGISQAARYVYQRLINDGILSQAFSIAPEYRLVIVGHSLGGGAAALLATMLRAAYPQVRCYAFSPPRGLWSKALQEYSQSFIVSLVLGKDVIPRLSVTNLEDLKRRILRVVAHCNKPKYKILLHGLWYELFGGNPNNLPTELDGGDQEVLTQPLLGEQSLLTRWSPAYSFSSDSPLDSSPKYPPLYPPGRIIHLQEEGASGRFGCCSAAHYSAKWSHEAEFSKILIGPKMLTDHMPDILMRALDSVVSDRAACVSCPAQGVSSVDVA
SIAE primary = human SIAE inhibitors, primary screen, biochemical, fluorescence polarization, FP-Rh probe, 1536-well HTS | 370,000 tested, 0.69% active | SIAE FP-Rh probe binding | Sialate O-acetylesterase (Homo sapiens), Q9HAT2 | inhibition, % at 9.66 µM | AID 1053197, 2014;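 active = inhibition above a cutoff: mean of compounds within the control limits plus 3 SD of those, cut at about 17% in these data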
mABHD4 FP = ABHD4 inhibitors, primary screen, biochemical, fluorescence polarization, mouse. inhibition, % at 8.92 µM. 370,000 tested, 0.54% active. purified mABHD4, FP-Rh probe fluorescence polarization. AID 720543, 2013;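 active = inhibition exceeding the mean over every tested compound plus 3 SD, cut at about 30% in these data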
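Test system: mouse ABHD4 enzyme, wild type. Reagent: FP-Rh fluorescent activity-based probe, added after compound pre-incubation. Timing: pre-incubation 45 min, probe exposure 60 min, at 25 °C. Technique: FP readout, ex 525 nm / em 598 nm. Benchmarks: high control S159A mutant with DMSO, low control median of compound wells.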
SIAE inh conf = human SIAE inhibitors, retest, confirmation, biochemical, fluorescence polarization, FP-Rh probe, triplicate; shares compounds with SIAE primary; SIAE FP-Rh activity-based probe; inhibition, % at 9.66 µM; 2,300 tested, 13% active; AID 1117263, 2014;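 active = mean inhibition of the replicates above the hit cutoff set in the primary screen, cut at about 17% in these data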;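 note: inhibitors lower polarization as more probe stays unbound to SIAE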
Numbers stand for hits; - = inactive; . = not tested or not shown. The list is not random: actives were taken first. Their share in the collection is about 1.5%.

SMILES	TCR-CD3 inh	HTRA1 inhibitor	DAGLB inhibitor	SIAE primary	mABHD4 FP	SIAE inh conf
COc1cc(/C=N/NC(=O)c2ccc(N)cc2)ccc1OC(=O)c1cccc(C)c1	-	-	-	22	-	-
COC(=O)c1ccc(NCc2cc(O)ccc2O)cc1O	-	-	-	-	-	.
C=CCN1C(=O)c2n[nH]c(COC)c2C1c1ccc(Br)cc1 (configuration not stated)	-	.	.	-	-	.
O=C(CNC(=O)c1ccc(Cl)cc1Cl)OCN1C(=O)c2ccccc2C1=O	-	-	-	19	-	-
CCOC(=O)CN1CCCc2nc(C)c(C)cc21	-	.	.	-	-	.
Cc1cc(C)c(C2=NOC3c4ccccc4OCC23)c(C)c1 (configuration not stated)	-	.	.	-	-	.
Cc1ccc(NC(=S)NNS(=O)(=O)c2ccc3ccccc3c2)cc1Cl	-	-	-	18	-	-
CCOC(=O)[C@@]12CCCC3=C1N(CCC3)C(=O)[C@H]2CC(=O)NCc1ccc(OC)c(OC)c1	.	.	.	-	-	.
CCc1cc(/C(Cc2ccc3ccccc3n2)=N\O)c(O)cc1O	-	-	-	61	-	40
O=P(c1ccccc1)(c1ccccc1)C(O)c1ccncc1 (configuration not stated)	-	-	-	24	-	-
COC(=O)c1cccc(Cn2ccc3ccc(-c4ccc5ccn(C(=O)C6CC6)c5c4)cc32)c1	.	.	.	-	-	.
Cc1cc2c(nc1C)CCCN2S(=O)(=O)c1ccccc1	-	.	.	-	-	.
COC(=O)[C@]12C[C@H](CC(=O)N3CCN(C(=O)C4CC4)CC3)C(=O)N(Cc3ccccc3)C1=C[C@H](C(C)(C)C)O[C@@H]2C	-	.	.	-	-	.
Cc1nn(CC(=O)N2CCN(S(=O)(=O)c3ccccc3)CC2)c(C)c1[N+](=O)[O-]	-	-	-	18	-	-
COC(=O)C1CCN(C(=O)COC(=O)CNC(=O)c2ccc(Cl)cc2Cl)CC1	-	-	-	20	-	-
CCOC(=O)c1sc(Nc2nc3ccc(OC)cc3s2)cc1C	-	-	-	34	-	-
CCc1cc(/C(Cc2ccccn2)=N\O)c(O)cc1O	-	-	-	19	-	22
COc1cc(/C=N/NC(=O)c2cc(-c3ccccc3)sc2N)cc(OC)c1OC	-	.	.	31	-	-
CCN(CC(=O)Nc1ccc(NC(C)=O)cc1)C(=O)c1cccc2ccccc12	-	-	-	18	-	-
OC(CNCc1ccccc1)Cn1ccc2ccccc21 (configuration not stated)	-	-	-	-	-	.
CCOC(=O)c1ccc(NC2=CC(=O)CC(c3ccco3)C2)cc1 (configuration not stated)	-	-	-	-	-	.
CC(C)C[C@H]1COc2c(Cl)cccc2S(=O)(=O)N1Cc1cccc(Cl)c1	-	.	.	-	-	.
CCc1nc2ccc(C(=O)Nc3cc(-c4ccccc4)ccc3OC)cn2c1N(C)Cc1ccc(Cl)cc1	-	.	.	-	-	.
CCCS(=O)(=O)N1CCCC(C(=O)NCCCN(C)Cc2ccccc2)C1 (configuration not stated)	-	-	-	-	-	.
CC1=C(C(=O)Nc2cc(C(=O)N3CCN(c4ccc(Cl)cc4)CC3)ccc2C)SCCO1	-	-	-	19	-	-
SMILES	TCR-CD3 inh	HTRA1 inhibitor	DAGLB inhibitor	SIAE primary	mABHD4 FP	SIAE inh conf
CN(C)c1ccc(C2CC(c3cccc(NS(C)(=O)=O)c3)=NN2C(=O)c2ccccc2)cc1 (configuration not stated)	-	-	-	-	-	.
COc1cc(NC(=O)Nc2nc(C(N)C3CCCCC3)cs2)cc(OC)c1OC (configuration not stated)	-	.	.	21	-	-
COc1ccc2cc(C(=O)N/N=C/c3cc(OC)c(OC)c(OC)c3)[nH]c2c1	-	-	-	28	-	-
FC(F)(F)c1ccc2c(c1)NCC1CCCN21 (configuration not stated)	-	-	-	18	-	-
COC(=O)C[C@@H]1CC[C@H]2[C@@H](COc3ccc(NC(=O)Nc4ccccc4)cc3C(=O)N2C)O1	.	.	.	-	-	.
C[C@@H]1CN(c2ccc(N3CCNC[C@H]3C)cc2C#N)C[C@H](C)O1	-	.	.	-	-	.
COc1cccc(Sc2nc(-c3ccccc3)ncc2S(C)(=O)=O)c1	-	-	-	-	-	.
NC(=S)N/N=C/c1ccc(-c2cccc([N+](=O)[O-])c2)o1	-	-	-	-	-	.
CC(=O)Nc1ccc(S(=O)(=O)N2CCCC3CCCCC32)cc1 (configuration not stated)	-	-	-	22	-	-
COc1cc(C(=O)Nc2scc(-c3ccc(Br)cc3)c2C(=O)O)cc(OC)c1OC	-	-	-	23	-	31
C[C@@H]1CN([C@@H](C)CO)C(=O)CCCn2nncc2CO[C@@H]1CN(C)C(=O)C1CC1	-	.	.	-	-	.
C/C(=N\NC(=O)c1ccc([N+](=O)[O-])cc1)c1c(O)cc(C)oc1=O	-	-	-	-	-	.
COc1cccc(-c2nc(NCc3cccnc3)c3ccccc3n2)c1O	-	-	-	-	-	.
CN(C)S(=O)(=O)c1ccc(C(=O)N2CCN(S(=O)(=O)c3ccc4c(c3)OCCO4)CC2)cc1	-	-	-	20	-	-
O=C(NC1CC1)c1cccc(S(=O)(=O)Nc2ccccc2F)c1	-	-	-	17	-	-
O=c1cc(-c2ccc(O)cc2)oc2c([C@@H]3O[C@H](CO)[C@@H](O)[C@H](O)[C@H]3O)c(O)c([C@@H]3O[C@H](CO)[C@@H](O)[C@H](O)[C@H]3O)c(O)c12	-	-	-	-	-	.
Cc1noc(C(=O)Nc2cccnc2)c1Cl	-	-	-	17	-	-
COC(=O)[C@]12C[C@H](CC(=O)NCCC(C)C)C(=O)N(CCC3=CCCCC3)C1=C[C@H](COCc1ccccc1)O[C@@H]2C	-	.	.	-	-	.
O=S1(=O)c2c(cccc2N2CCC[C@@H]2CO)O[C@@H]2CCN1C2	.	.	.	-	-	.
Cc1cc(N/N=C/c2ccc(O)c(C)c2O)nc(-c2ccccc2O)n1	-	-	-	36	-	-
Cn1c(=O)n(Cc2ccccc2)c(=O)c2c1nc1n2CCN1Cc1ccco1	-	-	-	19	-	-
CCOc1ccccc1OCCCC(=O)Nc1nc2ccccc2[nH]1	-	-	-	-	-	.
NNc1nc2c(-c3cccc(C(F)(F)F)c3)nnn2c2ccccc12	-	-	-	22	-	-
Cc1cc(C)c2c(c1)/C(=N/NC(=S)Nc1ccc(F)cc1)CCC2	-	-	-	20	-	-
OCCN1CCN(CC(O)COc2ccc(C34CC5CC(CC(C5)C3)C4)cc2)CC1 (configuration not stated)	-	-	-	-	-	.
CC(C)N(C(=O)Cn1c(=O)oc2ccccc21)c1ccccc1	-	-	-	22	-	-
O=C(O)c1ccc(-n2cccc2/C=C2/NC(=O)N(c3cccc(Cl)c3)C2=O)cc1	-	-	-	-	-	.
Cc1ccc(-n2ccnc(SCC(=O)NC3CCCC3)c2=O)cc1Cl	-	-	-	17	-	-
O=C(CSc1ccc(Cl)cc1)NC1=NN(c2ccccc2)C(=O)C1	-	-	-	25	-	-
COc1ccc(/C=C/C(=O)c2cc(Br)ccc2O)cc1OC	-	-	-	-	-	.
